Assay [1] deals with Sodium-dependent dopamine transporter (Rattus norvegicus, UniProt P23977). Briefly: Inhibition of [3H]dopamine reuptake at DAT in Sprague-Dawley rat brain striatal synaptosomes incubated for 5 mins prior to [3H]dopamine addition measured after 3 mins by scintillation counting analysis. The format is subcellular. Particulars: read-out: I50. The method, boiled down: (§1)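 Crude P2 synaptosomes from male Sprague-Dawley rat striatum (dopamine) or cerebral cortex (norepinephrine), prepared at 0 °C in 0.32 M sucrose. Tritiated substrate 0.1 μM, 37 °C. Uptake quenched with cold saline plus 100 μM unlabelled substrate, then filtered. 0 °C blanks subtracted. Three inhibitor concentrations, each in triplicate. I50 taken where A0/A1 = 2, by linear regression against concentration.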

Assay [2] in a line: Inhibition of [3H]norepinephrine reuptake at NET in Sprague-Dawley rat brain cortical synaptosomes incubated for 5 mins prior to [3H]norepinephrine addition measured after 3 mins by scintillation counting analysis. The assay is classed as subcellular. Particulars: read-out: I50. The method, boiled down:
as §1

Data on ten compounds can be found in ChEMBL document CHEMBL3227960, “Inhibition of uptake of catecholamines by benzylamine derivatives” (J Med Chem, 1979).

Sodium-dependent dopamine transporter, sequence (P23977 whole entry): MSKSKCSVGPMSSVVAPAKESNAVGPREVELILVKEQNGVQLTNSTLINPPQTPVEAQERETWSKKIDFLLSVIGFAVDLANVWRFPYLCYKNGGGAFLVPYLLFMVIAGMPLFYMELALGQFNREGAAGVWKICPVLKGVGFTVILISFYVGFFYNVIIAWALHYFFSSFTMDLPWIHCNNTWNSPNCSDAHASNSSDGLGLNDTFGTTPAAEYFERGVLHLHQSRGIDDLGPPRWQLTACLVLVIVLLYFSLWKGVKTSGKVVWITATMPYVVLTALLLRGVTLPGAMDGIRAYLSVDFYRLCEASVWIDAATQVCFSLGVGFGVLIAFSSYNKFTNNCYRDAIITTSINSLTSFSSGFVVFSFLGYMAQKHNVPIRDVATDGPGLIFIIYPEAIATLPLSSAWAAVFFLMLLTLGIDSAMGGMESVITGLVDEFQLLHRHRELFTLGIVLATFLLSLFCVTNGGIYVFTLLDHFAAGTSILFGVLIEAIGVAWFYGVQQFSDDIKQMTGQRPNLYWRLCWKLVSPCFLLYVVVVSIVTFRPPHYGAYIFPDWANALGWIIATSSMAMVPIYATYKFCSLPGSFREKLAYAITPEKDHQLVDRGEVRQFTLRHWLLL

For `CCN(CCCl)Cc1ccccc1Br`, the IC50 in assay [1] turned out to be 5.87 µM; in assay [2], 0.05 µM.
The like results for `ClCCNCc1ccccc1Br` were, in that order, 326 µM and 50.2 µM.
In the same order, the values of `CCN(CCO)Cc1ccccc1Br` are 640 µM and 78 µM.
The like results for `CCN(CCO)Cc1ccccc1C` were, in that order, 1050 µM and 137 µM.
Turning to `CCN(CCCl)Cc1cccc(C)c1`, the IC50 in assay [1] worked out at 28.6 µM; in assay [2], 0.77 µM.
Regarding `CCN(CCO)Cc1cccc(C)c1`, the IC50 in assay [1] amounted to 250 µM; in assay [2] it was 49 µM.
In the same order, the values of `CCN(CCCl)Cc1ccc(C)cc1` are 78.4 µM and 3.05 µM.
In the same order, the values of `CCN(CCCl)Cc1ccccc1OC` are 303 µM and 31.1 µM.
On to `CCN(CCCl)Cc1cccc(OC)c1`, for which the figures for the IC50 in assay [1] and in assay [2] were 127 µM and 23.2 µM, respectively.
As for `CCN(CCCl)Cc1ccc(OC)cc1`, the IC50 in assay [1] was 147 µM; in assay [2], 29.8 µM.
